Reference: ChEMBL document CHEMBL1165950, “Design and synthesis of new potent anticancer pyrazoles with high FLT3 kinase inhibitory selectivity” (Bioorg Med Chem, 2010)

Legend:
Type in all cases: functional
[1] = tested on: SF-539; experiment: Cytotoxicity against human SF539 cells assessed as cell growth at 0.01 uM after 48 hrs by sulforhodamine B assay; settings: SF-539, 48 h, read-out: Activity
[2] = tested on: OVCAR-3; experiment: Growth inhibition of human OVCAR-3 cells after 48 hrs by sulforhodamine B assay; settings: OVCAR-3, 48 h; for CC50: read-out: LC50 (the source's name)
Summary of the method: (§1)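 NCI 60-cell screen, five-dose mode. Cells grown in RPMI 1640 with 5% FBS and 2 mM L-glutamine and plated at 5000-40,000 cells/well according to doubling time. After 24 h preincubation, a Tz plate was TCA-fixed. Five concentrations (10-fold or 1/2 log dilutions) were applied for 48 h at 37 °C. SRB staining read at 515 nm. IC50 taken from [(Ti-Tz)/(C-Tz)]×100 = 50.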

[3] = tested on: A549; experiment: Cytotoxicity against human A549 cells assessed as cell growth at 10 uM after 48 hrs by sulforhodamine B assay; settings: A549, 48 h, read-out: Activity
Summary of the method: (§2)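 NCI-60 five-dose screen. Cells were grown in RPMI 1640 with 5% FBS and 2 mM L-glutamine, plated at 5000–40,000 cells/well and preincubated for 24 h. Time-zero plates were TCA-fixed. DMSO-solubilized drug was added at five concentrations (10-fold or ½-log serial dilutions) for 48 h at 37 °C, 5% CO2. Cells were TCA-fixed, stained with 0.4% SRB and read at 515 nm. Percent growth used time-zero, control and test absorbances.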

[4] = tested on: PC-3; experiment: Cytotoxicity against human PC3 cells assessed as cell growth at 1 uM after 48 hrs by sulforhodamine B assay; settings: PC-3, 48 h, read-out: Activity
[5] = tested on: LOX IMVI; experiment: Cytotoxicity against human LOXIMVI cells assessed as cell growth at 0.001 uM after 48 hrs by sulforhodamine B assay; settings: read-out: Activity
[6] = tested on: HOP-92; experiment: Cytotoxicity against human HOP92 cells assessed as cell growth at 10 uM after 48 hrs by sulforhodamine B assay; settings: HOP-92, 48 h, read-out: Activity
[7] = tested on: OVCAR-3; experiment: Cytotoxicity against human OVCAR-3 cells assessed as cell growth at 100 nM after 48 hrs by sulforhodamine B assay; settings: OVCAR-3, 48 h, read-out: Activity
[8] = tested on: LOX IMVI; experiment: Growth inhibition of human LOXIMVI cells after 48 hrs by sulforhodamine B assay; settings: for CC50: read-out: LC50 (the source's name); summary of the method: as §1
[9] = tested on: K562; experiment: Cytotoxicity against human K562 cells assessed as cell growth at 1 uM after 48 hrs by sulforhodamine B assay; settings: K562, 48 h, read-out: Activity
[10] = tested on: TK-10; experiment: Cytotoxicity against human TK10 cells assessed as cell growth at 1 uM after 48 hrs by sulforhodamine B assay; settings: TK-10, 48 h, read-out: Activity
[11] = tested on: K562; experiment: Cytotoxicity against human K562 cells assessed as cell growth at 10 uM; settings: read-out: Activity
Summary of the method: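 Single-dose NCI-60 screen at 10 µM. Cells were grown in RPMI 1640 with 5% FBS and 2 mM L-glutamine, then treated for 48 h at 37 °C. Protein was measured by SRB staining with absorbance at 515 nm. Percentage growth was recorded, and inhibition percentage was calculated as 100 minus growth percentage.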

[12] = tested on: SNB-75; experiment: Cytotoxicity against human SNB75 cells assessed as cell growth at 1 uM after 48 hrs by sulforhodamine B assay; settings: SNB-75, 48 h, read-out: Activity
[13] = tested on: NCI-H460; experiment: Cytotoxicity against human NCI-H460 cells assessed as cell growth at 10 uM after 48 hrs by sulforhodamine B assay; settings: NCI-H460, 48 h, read-out: Activity
[14] = tested on: 786-0; experiment: Cytotoxicity against human 786-0 cells assessed as cell growth at 1 uM after 48 hrs by sulforhodamine B assay; settings: 786-0, 48 h, read-out: Activity; summary of the method: as §2
[15] = tested on: UACC-257; experiment: Cytotoxicity against human UACC257 cells assessed as cell growth at 1 uM after 48 hrs by sulforhodamine B assay; settings: UACC-257, 48 h, read-out: Activity
[16] = tested on: A549; experiment: Cytotoxicity against human A549 cells assessed as cell growth at 0.01 uM after 48 hrs by sulforhodamine B assay; settings: A549, 48 h, read-out: Activity; summary of the method: as §2
[17] = tested on: NCI-H522; experiment: Cytotoxicity against human NCI-H522 cells assessed as cell growth at 10 uM; settings: read-out: Activity
Summary of the method: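 NCI-60 screen: cells grown in RPMI 1640 with 5% FBS and 2 mM L-glutamine, plated at 5000–40,000 cells/well according to doubling time, and preincubated 24 h at 37 °C, 5% CO2. The single 10 µM dose (DMSO stock) was added, then incubated 48 h. Cells were TCA-fixed and stained with 0.4% SRB, read at 515 nm, and growth % calculated against time-zero and control plates.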

[18] = tested on: OVCAR-8; experiment: Cytotoxicity against human OVCAR8 cells assessed as cell growth at 100 nM after 48 hrs by sulforhodamine B assay; settings: OVCAR-8, 48 h, read-out: Activity
[19] = tested on: OVCAR-8; experiment: Cytotoxicity against human OVCAR8 cells assessed as cell growth at 0.001 uM after 48 hrs by sulforhodamine B assay; settings: OVCAR-8, 48 h, read-out: Activity
[20] = tested on: BT-549; experiment: Cytotoxicity against human BT549 cells assessed as cell growth at 0.01 uM after 48 hrs by sulforhodamine B assay; settings: BT-549, 48 h, read-out: Activity; summary of the method: as §2
[21] = tested on: COLO 205; experiment: Cytotoxicity against human COLO205 cells assessed as cell growth at 1 uM after 48 hrs by sulforhodamine B assay; settings: COLO 205, 48 h, read-out: Activity; summary of the method: as §2
[22] = tested on: HCT-15; experiment: Cytotoxicity against human HCT15 cells assessed as cell growth at 100 nM after 48 hrs by sulforhodamine B assay; settings: HCT-15, 48 h, read-out: Activity
[23] = tested on: OVCAR-5; experiment: Cytotoxicity against human OVCAR5 cells assessed as cell growth at 0.001 uM after 48 hrs by sulforhodamine B assay; settings: OVCAR-5, 48 h, read-out: Activity
[24] = tested on: NCI/ADR-RES; experiment: Cytotoxicity against human NCI/ADR-RES cells assessed as cell growth at 0.001 uM after 48 hrs by sulforhodamine B assay; settings: read-out: Activity
[25] = tested on: COLO 205; experiment: Growth inhibition of human COLO205 cells after 48 hrs by sulforhodamine B assay; settings: COLO 205, 48 h; for CC50: read-out: LC50 (the source's name)
Summary of the method: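 NCI five-dose SRB assay in RPMI 1640 with 5% FBS and 2 mM L-glutamine. Cells were preincubated 24 h, then exposed 48 h at 37 °C to five concentrations (10-fold or half-log serial dilutions from DMSO stocks). TCA fixation, SRB staining, and absorbance at 515 nm followed. IC50 was taken where [(Ti−Tz)/(C−Tz)]×100 = 50, with Tz as time-zero cell density.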

[26] = tested on: MDA-MB-468; experiment: Growth inhibition of human MDA-MB-468 cells after 48 hrs by sulforhodamine B assay; settings: MDA-MB-468, 48 h; summary of the method: as §1
[27] = tested on: NCI-H460; experiment: Cytotoxicity against human NCI-H460 cells assessed as cell growth at 0.01 uM after 48 hrs by sulforhodamine B assay; settings: NCI-H460, 48 h, read-out: Activity
[28] = Cytotoxicity against human RPMI8266 cells assessed as cell growth at 100 nM after 48 hrs by sulforhodamine B assay; settings: read-out: Activity

| Compound | growth at 0.01 µM [1] | GI50 [2] | TGI [2] | CC50 [2] | growth at 10 µM [3] | growth at 1 µM [4] | growth at 0.001 µM [5] | growth at 10 µM [6] | growth at 0.1 µM [7] | GI50 [8] | TGI [8] | CC50 [8] | growth at 1 µM [9] | growth at 1 µM [10] | growth at 10 µM [11] | growth at 1 µM [12] | growth at 10 µM [13] | growth at 1 µM [14] | growth at 1 µM [15] | growth at 0.01 µM [16] | other results |
| --- | --- | --- | --- | --- | --- | --- | --- | --- | --- | --- | --- | --- | --- | --- | --- | --- | --- | --- | --- | --- | --- |
| Cc1cc(O)cc(-c2nn(CC#N)cc2-c2ccnc(-c3ccc(Oc4ccccc4)cc3)c2)c1 | 88% | 1880 nM | 3.95 µM | 8.29 µM | -71% | -12% | 100% | -65% | 93% | 1.87 µM | 3.39 µM | 6.13 µM | -13% | 19% | 15% | 30% | -88% | -34% | -7% | 88% | growth at 10 µM [17]: 36%; growth at 0.1 µM [18]: 87%; growth at 0.001 µM [19]: 96%; growth at 0.01 µM [20]: 91%; growth at 1 µM [21]: -94%; growth at 0.1 µM [22]: 91%; growth at 0.001 µM [23]: 72%; growth at 0.001 µM [24]: 105%; GI50 [25]: 1800 nM; TGI [25]: 3.26 µM; CC50 [25]: 5.9 µM; GI50 [26]: 1790 nM; LC50 (concentration giving 50% net cell kill) [26]: 8.28 µM; TGI [26]: 3.85 µM; growth at 0.01 µM [27]: 100%; growth at 0.1 µM [28]: 88% |
| COc1cc(C)cc(-c2nn(CC#N)cc2-c2ccc(-c3cccc(C(C)=O)c3)nc2)c1 | 89% | 1340 nM | 3.3 µM | 8.13 µM | -22% | 20% | 98% | -17% | 66% | 3.52 µM | > 100 µM | > 100 µM | 5% | 2% | 16.4% | -20% | -81% | 15% | 34% | 87% | growth at 10 µM [17]: -3.15%; growth at 0.1 µM [18]: 86%; growth at 0.001 µM [19]: 91%; growth at 0.01 µM [20]: 90%; growth at 1 µM [21]: -55%; growth at 0.1 µM [22]: 69%; growth at 0.001 µM [23]: 74%; growth at 0.001 µM [24]: 99%; GI50 [25]: 1850 nM; TGI [25]: 4.13 µM; CC50 [25]: 9.2 µM; GI50 [26]: 275 nM; LC50 (concentration giving 50% net cell kill) [26]: 52.3 µM; TGI [26]: 1.49 µM; growth at 0.01 µM [27]: 104%; growth at 0.1 µM [28]: 96% |
| Cc1cc(O)cc(-c2nn(CC#N)cc2-c2ccnc(-c3ccc(N(C)C)cc3)c2)c1 | 92% | 1910 nM | 4.78 µM | 21.2 µM | -8% | 18% | 103% | -12% | 85% | 5.13 µM | 17.8 µM | 47.7 µM | 7% | 44% | 19.5% | -22% | -59% | 14% | 31% | 91% | growth at 10 µM [17]: 14.5%; growth at 0.1 µM [18]: 89%; growth at 0.001 µM [19]: 100%; growth at 0.01 µM [20]: 91%; growth at 1 µM [21]: -59%; growth at 0.1 µM [22]: 90%; growth at 0.001 µM [23]: 96%; growth at 0.001 µM [24]: 97%; GI50 [25]: 1950 nM; TGI [25]: 4.13 µM; CC50 [25]: 87.8 µM; GI50 [26]: 1630 nM; LC50 (concentration giving 50% net cell kill) [26]: 9.94 µM; TGI [26]: 4.02 µM; growth at 0.01 µM [27]: 102%; growth at 0.1 µM [28]: 96% |
